# Compound activity from PubChem.
# Hits are enriched below; roughly 3.1% of the tested compounds scored in any of these assays.
# TAG inh: reduces triacylglycerol accumulation in H9c2 cells; AID 651582; Nile Red lipid (TAG) fluorescence; cells loaded with 200 µM oleic acid; hit rate 0.66% among 230,000; inhibition, % at 12.5 µM;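 active means pattern-corrected inhibition of lipid staining of at least 50% with the nuclear-stain viability signal not falling by more than 50%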;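 further: 0% = DMSO wells and 100% = triacsin C control wells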
# Beta apoptosis: beta cell apoptosis inhibition; protection from apoptosis, % (no concentration beside the values); hit rate 0.8% among 300,000; AID 435005; INS-1E cytokine-induced death, ATP luminescence, 48 h; percent of positive-control rescue, neutral wells zero;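 active means Every replicate reaches about 75%, or at least half do and their mean reaches it too, limit read from the data; inconclusive means At least half of replicates reach the limit but their mean does not; inactive means Under half of replicates reach the limit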;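 further: 0% = cytokine-treated negative control wells and 100% = positive control rescue; higher means more ATP so stronger rescue from cytokine killing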
# T cruzi repl: blocks replication of Trypanosoma cruzi. AID 1885. inhibition, % (concentration not given with the values). T. cruzi beta-gal in NIH3T3, luminescence, 90 h. hit rate 1.4% among 300,000;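 active means mean inhibition across valid replicates above about 55%, limit read from the data; inconclusive means mean below that limit but half or more replicates reach it; inactive means mean below it, under half of replicates reach it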;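 further: signal also drops with host cell toxicity which is not excluded here; 0% = plate median of DMSO wells and 100% = zero luminescence signal; higher percent means less beta-gal luminescence so fewer parasites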
#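 System: Mouse NIH/3T3 fibroblasts infected with β-gal-expressing T. cruzi Tulahuen C4 | Quantity: NIH/3T3 cells, 5,000 per well | Reagent: 5000 reporter trypomastigotes per well | Dosing: Compound pinned at 50 nL/well, DMSO | Schedule: 3 h host attachment, then at least 90 h co-culture | Detection: GalScreen luminescence, 60 min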
# CSC inhib: cancer stem cell inhibition. cancer stem cell-like cells viability, luminescence. inhibition, % at 7.5 µM. hit rate 1.1% among 300,000. AID 2717; in the data active means inhibition above about 75%; inconclusive means no clear call, values can overlap the other calls; tested in HMLE shEcad cells
# Bfl-1 A1 inh: inhibitors of the anti-apoptotic protein A1, read as caspase activation | hit rate 0.066% among 330,000 | MEF A1-2A-BIM cells, Caspase-Glo 3/7 luminescence, 3 h; percent of clofoctol response, vehicle zero | AID 2462 | caspase activation, % (concentration not given with the values);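 active means over half of replicate activation scores above 10%, or exactly half above 10 with the replicate mean above 10; inconclusive means replicate mean below 10 yet half the replicates above 10; inactive means over half of replicates below 10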
# Calb FLC: affects C. albicans growth with fluconazole | growth inhibition, % (concentration not given with the values) | C. albicans CaCi-2 + fluconazole, Alamar Blue growth, 48 h | hit rate 0.57% among 300,000 | AID 1979;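 active means growth inhibition above about 58% in most replicates, limit read from the data, passing the limit was not always enough; inconclusive means exactly half the replicates above a set limit; inactive means most replicates below a set limit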;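 further: all wells also contain fluconazole at 8 µg/ml as a sub-toxic cotreatment; 0% = median of DMSO wells and 100% = median of geldanamycin control wells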
# * marks the source's active call; other numbers are inactive results; u = inconclusive; x = not tested or not shown.
SMILES,TAG inh,Beta apoptosis,T cruzi repl,CSC inhib,Bfl-1 A1 inh,Calb FLC
CC(C)C(NC(=O)c1ccccc1F)C(=O)NCCCn1ccnc1 (stereo not given),-11,-3,x,-3,1,x
CCCCn1c(=O)[nH]c(=O)c2c1nc(-c1ccc3ccccc3c1)n2CC,9,-2,26,7,0,0
CN1CCN(c2ccc(CNC(=O)c3ccc(-c4ccc(F)c(F)c4)c4ccoc34)cc2)CC1,-16,x,x,x,x,x
CCOc1ccc(Nc2nc(NCC3CCCO3)c3ccccc3n2)cc1 (stereo not given),7,52,48,-15,-1,99*
N#CC(C#N)=C1C=CC=CN1/C(=C\c1ccccc1)C(=O)c1cccs1,-4,-2,30,-1,1,u
CCCc1cc(C(=O)Nc2ccc(OC)cc2[N+](=O)[O-])cs1,0,x,17,x,x,-4
CCn1c(C)nc2cc(C(=O)NNC(=S)Nc3ccc(Cl)cc3Cl)ccc21,6,1,6,5,0,95*
C[C@H]1CN=C(N(C)C)N1CCc1ccc(F)cc1,1,-6,x,-17,0,x
Cc1ccc(C)c(-c2csc(NC(=O)C3=COCCO3)n2)c1,-21,77*,53,x,0,-16
CCOC(=O)COc1ccccc1/C=C\[N+](=O)[O-],x,106*,9,-4,3,4
O=C(NCc1ccncc1)C(=O)N/N=C/c1ccc(OCc2ccccc2)cc1,4,-2,3,1,1,-23
FC(F)(F)c1nnc(-c2ccccc2)nc1Sc1ccc(Cl)cc1,-14,63,39,80*,1,12
COC(=O)CNC(=O)C1CC(=O)N(CCc2ccc(F)cc2)C1 (stereo not given),x,-4,-3,-8,1,-3
Cc1scc(C(=O)N/N=C/c2ccc([N+](=O)[O-])o2)c1C,-4,39,39,x,0,90*
Cc1cc(C)n(C(C)CNS(=O)(=O)c2ccccc2)n1 (stereo not given),x,1,4,-4,0,-7
C/C(=N\Nc1nc(N2CCCCC2)nc(N2CCOCC2)n1)c1ccccc1O,x,x,55*,59,-1,1
CN(CCc1ccccc1)C(=O)c1ccc(NC(=O)Cc2ccc([N+](=O)[O-])cc2)cc1,-54,3,x,-14,1,x
O=C(NC1CCCCC1)C(c1ccc(F)cc1)N(Cc1ccco1)C(=O)c1ccccn1 (stereo not given),10,3,2,-15,0,3
CCOC(=O)c1ccc(Oc2nc(NC(C)(C)C)nc(N(C)C)n2)cc1,22,-6,6,28,1,91*
CN(C(=O)COC(=O)c1ccccc1OCc1ccc(F)cc1)C1CCS(=O)(=O)C1 (stereo not given),-18,0,x,x,0,x
CCCc1c(C(=O)NNc2ccc(C)cc2)cnn1-c1ccccc1,-19,-9,11,93*,0,-6
COc1ccc(-n2c(C)cc(C)c(C(C)=O)c2=S)cc1,x,-3,-8,1,0,-6
COC(=O)COc1ccc(S(=O)(=O)NCc2ccc3c(c2)OCO3)cc1C,x,-3,-5,-6,0,-28
Fc1cccc(C2NN=C(c3ccccc3)S2)c1 (stereo not given),x,15,-7,8,-8,-19
O=C(c1ccc2c(c1)OCO2)C1CCCN(C2CCN(CCc3ccccc3)CC2)C1 (stereo not given),5,1,69*,41,0,7
SMILES,TAG inh,Beta apoptosis,T cruzi repl,CSC inhib,Bfl-1 A1 inh,Calb FLC
COc1cc(/C=N/NC(=O)c2cc(C34CC5CC(CC(C5)C3)C4)[nH]n2)ccc1O,-4,-6,2,101*,-1,19
CC(C)(C)c1ccc(C(=O)NNC(=S)NC(=O)c2cccnc2)cc1,x,62,29,25,0,7
COC(=O)[C@H]1C[C@H]2[C@@H]3CC[C@H]4C[C@@H](OC)CC[C@]4(C)[C@H]3CC[C@]2(C)[C@@]2(CCCO2)O1,-3,x,x,x,x,x
C=CCNc1nnc(-c2ccncc2)s1,-6,-4,-5,-3,0,-3
CCNC(=O)N(C)c1c(CC)nc2ccc(C(=O)N3CCN(C(C)=O)CC3)cn12,-8,x,x,x,x,x
COc1ccc(-c2sc3cc(OC)c(OC)cc3c2C#CC2(O)CCCCC2)cc1,32,2,x,125*,0,x
COc1ccc(C(=O)NC(=S)Nc2ccccc2N2CCCCC2)cc1[N+](=O)[O-],x,0,39,101*,0,-26
COc1ccc(CN2CCN(C(=O)C3CCC(CNS(=O)(=O)c4ccc(C)cc4)CC3)CC2)c(OC)c1OC (stereo not given),-14,9,57*,x,1,1
CCCOc1ccc(CNC(=O)c2ccc3nc(N4CCOCC4)sc3c2)cc1,37,4,0,2,1,-3
CC(=O)N1CCN(c2ccc(NC(=O)c3ccc(C(C)(C)C)cc3)cc2)CC1,x,8,12,15,0,109*
COc1cc(OC)cc(C(=O)NNC(=O)c2ccc3ccccc3n2)c1,-7,x,x,x,x,x
COc1cc(CC(=O)N2CCN(S(=O)(=O)c3ccc(C(C)C)cc3)CC2)cc(OC)c1OC,13,x,x,x,x,x
Cc1ccc(Sc2c([N+](=O)[O-])c(=O)n(C)c3ccccc23)cc1,x,-3,39,118*,4,-1
CCCC(=O)NC(NC(=S)Nc1ccc(N=Nc2ccccc2)cc1)C(Cl)(Cl)Cl (stereo not given),x,109*,42,119*,0,-24
COc1ccc(NC(=O)/C(Cl)=C(/Cl)S(=O)Cc2ccccc2)cn1 (stereo not given),96*,104*,30,x,-4,-2
Nc1n[nH]c(-c2cccc([N+](=O)[O-])c2)n1,x,6,10,-18,-1,93*
Oc1cccc(C(O)CNCc2ccc(OCc3ccc(Cl)cc3Cl)cc2)c1 (stereo not given),-18,5,-1,78*,0,14
COc1cc(/C=N/NC(=O)c2cc(C3CC3)[nH]n2)ccc1O,20,5,-2,1,0,4
O=C(N/N=C/c1ccc(O)c(O)c1O)/C(=C/c1ccc([N+](=O)[O-])cc1)NC(=O)c1ccccc1,-14,4,34,35,0,104*
CN(C)CCOc1ccc(C(C)(C)c2ccccc2)cc1,-11,-2,30,146*,0,-11
CN(C)CCCNS(=O)(=O)c1ccc(NC2CCCCCC2)c([N+](=O)[O-])c1,x,85*,46,0,0,-9
O=C(N/N=C/c1ccccc1)c1ccc(OCc2ccccc2)cc1,6,4,-13,x,-1,17
CC(=O)N1CCN(C(=O)c2cccc(S(=O)(=O)Nc3c(C)n(C)n(-c4ccccc4)c3=O)c2)CC1,7,x,x,x,x,x
